An excerpt weighted towards active compounds, which were near 1.8% of everything screened.
Tn7 DDE FP: DD(E)-Tn7 binding inhibition, primary FP screen; P02675; inhibition, % at 8.3 µM; 370,000 tested, 0.13% active; FP displacement of FITC-Tn7 peptide from fibrin DD(E); 0% = median of compound wells per plate;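 active = inhibition above the mean of compounds falling within the control limits plus 3 SD of them, cut at about 14% in these data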;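 also: 0% = plate median of compound wells and 100% = 10 µM Aha-Tn7 peptide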
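Test system: human clot-derived fibrin DD(E) complex / Quantity: 2 µM final DD(E) protein / Incubation: 10 min plus 3 h, room temperature / Measured by: fluorescence polarization / Benchmarks: high control of 10 µM Aha-Tn7 peptide / Replicates: singlicate testing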
CAL PDZ FP-1: inhibitors of human CAL PDZ peptide binding; AID 602252; inhibition, % at 24.9 µM; purified CAL PDZ, TMR-peptide fluorescence polarization, 1 h; Q9HD26; 300,000 tested, 0.92% active;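 active = mean inhibition of at least 30% with at least half of replicates also reaching 30%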;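 also: 0% = DMSO neutral control and 100% = excess unlabeled competitor peptide PRC23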
GRK2 aptamer HTS: human GRK2 inhibition via aptamer displacement; bead flow cytometry, FAM-aptamer displacement from GRK2; 330,000 tested, 0.59% active; inhibition of aptamer binding, % at 10 µM; P25098; AID 488847;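 active = inhibition of aptamer binding above 40%, roughly 3 SD of noise, on plates passing a quality check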;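 also: median bead fluorescence of bound FAM aptamer so fluorescent compounds give negative values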
Target sequence (P25098 whole entry, looked up): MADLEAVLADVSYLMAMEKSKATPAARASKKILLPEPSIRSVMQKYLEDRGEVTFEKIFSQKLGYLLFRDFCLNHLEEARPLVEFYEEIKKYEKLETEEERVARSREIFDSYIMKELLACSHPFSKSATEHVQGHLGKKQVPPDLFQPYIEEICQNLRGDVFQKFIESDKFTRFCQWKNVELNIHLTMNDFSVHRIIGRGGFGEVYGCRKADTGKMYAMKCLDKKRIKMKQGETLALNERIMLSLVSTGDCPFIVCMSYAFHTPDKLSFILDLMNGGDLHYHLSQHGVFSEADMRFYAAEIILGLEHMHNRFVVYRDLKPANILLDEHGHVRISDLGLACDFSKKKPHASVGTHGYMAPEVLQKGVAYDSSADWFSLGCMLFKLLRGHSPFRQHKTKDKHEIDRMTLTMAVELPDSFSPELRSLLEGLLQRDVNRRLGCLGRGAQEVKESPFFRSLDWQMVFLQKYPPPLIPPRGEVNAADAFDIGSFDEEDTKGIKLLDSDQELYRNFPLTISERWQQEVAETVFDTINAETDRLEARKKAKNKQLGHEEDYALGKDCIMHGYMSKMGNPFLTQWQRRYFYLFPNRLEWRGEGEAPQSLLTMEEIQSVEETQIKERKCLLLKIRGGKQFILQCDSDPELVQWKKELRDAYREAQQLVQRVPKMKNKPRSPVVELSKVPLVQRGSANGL
CAL PDZ FP-2: inhibitors of human CAL PDZ peptide binding; purified CAL PDZ, TMR-peptide fluorescence polarization, 1 h; inhibition, % at 20 µM; 330,000 tested, 0.02% active;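 active = highest replicate inhibition of at least 40%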;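 also: plate controls were DMSO neutral control wells for no effect and unlabeled competitor peptide control wells for full effect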
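material = purified tagged CAL PDZ domain construct (CerCALP) | compound dosing = 20 µM, one dose | times = 1 h at RT | measured by = fluorescence polarization from S- and P-plane intensities, G-factor corrected | read-out = inhibition from polarization loss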
DDE Tn6 FP inh: inhibitors of Tn6 peptide binding to human fibrin DD(E). Fibrin DD(E) TRITC-Tn6 fluorescence polarization displacement. inhibition, % at 8.3 µM. P02675. AID 720509. 370,000 tested, 0.21% active;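 active = inhibition above a per-campaign cutoff: mean of compounds within control limits plus 3 SD, cut at about 15% in these data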;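 also: 0% = median of all compound wells on the plate and 100% = blocking peptide control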
ARNT-TACC3 inh: disruptors of human ARNT/TACC3 interaction. Q9Y6A5. AlphaScreen His-ARNT PAS-B/GST-TACC3 binding, luminescence; TACC3 fragment carries E629A point mutation. inhibition, % at 9.99 µM. 390,000 tested, 0.66% active. AID 623870;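 active = mean inhibition of replicates at least 50% and at least half of replicates each reaching 50%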;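 also: 0% = complete ARNT plus TACC3 wells and 100% = ARNT alone without TACC3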
Active calls of the source: *; . = no result shown; + = active, no number.

SMILES	Tn7 DDE FP	CAL PDZ FP-1	GRK2 aptamer HTS	CAL PDZ FP-2	DDE Tn6 FP inh	ARNT-TACC3 inh
COCCCNC(=O)c1ccc2c3c(onc13)-c1ccccc1C2=O	.	.	7	0	.	31*
Cc1ccc2nc(-c3ccc(F)cc3)c(CC3CCCCC3)n2c1	2	.	.	.	-8	.
COc1ccc(CCNC(=O)[C@@]2(Sc3ccc(C)cc3)CC(=O)N(C3CCCCC3)[C@@H]2c2ccc(CO)cc2I)cc1	.	.	.	.	.	-5
COc1ccc(OC)c(-n2c(-c3cccc(C)c3)n[nH]c2=S)c1	-3	1	3	-2	-2	4
Cc1ccc(N2CC(c3nc4ccccc4n3C)CC2=O)cc1 (stereo not given)	-9	31*	0	-2	-5	-1
Cc1cccc(NC(=O)CS(=O)(=O)c2c[nH]c3ccccc23)c1C	5	55*	3	-2	-3	-1
CCOC(=O)c1[nH]ncc1CN1CCN(Cc2ccccc2)C(CCO)C1 (stereo not given)	-8	30*	0	-1	-9	10
O=C(O)CC(CP(=O)(c1ccccc1)c1ccccc1)C(=O)O (stereo not given)	-6	-2	18	1	0	-5
Cc1ccc(-c2nn(C)c(=O)c3ccccc23)cc1CN1CCCCC1	-4	47*	1	-1	-4	9
CC(C)Sc1nnc(CNC(=O)C23CC4CC(CC(C4)C2)C3)n1C1CCCCC1	-2	47*	3	-1	1	7
C=C(C)Cn1c(SCCCO)nc2c1c(=O)[nH]c(=O)n2C	7	0	0	.	0	8
COc1ccc(NC(=O)C2CCN(S(=O)(=O)c3ccc4c(c3)NC(=O)C(C)S4)CC2)cc1 (stereo not given)	3	-1	2	-2	7	0
CCCCCN1CSC(=S)N(Cc2ccccc2)C1	0	46*	0	0	-8	1
Nc1c(N2CCCC2)cc(Cl)c2nonc12	.	-1	0	2	.	37*
O=C(CSc1ccccc1)N1CCCC(Nc2ccccc2)C1 (stereo not given)	5	61*	1	1	8	0
CCOC(=O)C1=C(C)NC(C)=C(C(=O)OC)C1c1ccco1 (stereo not given)	1	36*	3	-1	-9	0
CC1CCN(C(=O)Cn2cc3c(n2)CCCC3)CC1	8	.	0	-1	-4	47*
COc1ccc(Cc2nnc3sc(SCC(=O)Nc4ccccc4)nn3c2=O)cc1OC	1	-1	2	-2	2	63*
C#CCNC(=O)C[C@H]1C[C@@]2(C(=O)OC)C(=C[C@H](COCc3ccccc3)O[C@@H]2C)N(CCCCCCCC)C1=O	-8	.	.	.	-2	.
Cc1cccc(CSc2nn3c(=O)c(C)nnc3s2)c1	4	-1	2	-2	9	.
Cc1ccnc2nc(C(=O)NCc3ccccc3)nn12	-2	197*	2	8	1	-6
CCCN1[C@@H]2c3ccc(-c4ccc(F)cc4)c(=O)n3C[C@@H]2[C@@H](CO)[C@@H]1C(=O)N[C@@H](C)c1ccccc1	.	.	.	.	.	26
O=C1C=C(NCc2ccncc2)CC(c2ccccc2)C1 (stereo not given)	6	.	0	0	2	-2
COC(=O)[C@]12C[C@H](CC(=O)NCCc3ccccc3OC)C(=O)N(Cc3ccccc3)C1=C[C@H](COCc1ccccc1)O[C@@H]2C	4	.	.	.	13	.
CC(C)Oc1cccc(C(=O)C2CCCN(C(=O)CCn3cnnn3)C2)c1 (stereo not given)	3	77*	0	-1	0	1
SMILES	Tn7 DDE FP	CAL PDZ FP-1	GRK2 aptamer HTS	CAL PDZ FP-2	DDE Tn6 FP inh	ARNT-TACC3 inh
S=c1[nH]nc(-c2ccc3ccccc3n2)n1-c1ccc(Cl)cc1	6	-2	0	0	0	.
O=C(N/N=C/c1ccco1)c1cc(-c2cccs2)[nH]n1	9	41*	4	-5	0	4
O=C(c1ccccc1)N1CCSC1=S	0	.	1	-1	7	-4
COc1ccc(NS(=O)(=O)c2cc(NC(=O)Cc3n[nH]c(=O)c4ccccc34)ccc2OC)cc1	-1	51*	.	-3	1	-1
CSc1nc(N)c(C(=O)Nc2ccc([N+](=O)[O-])cc2)s1	-7	4	0	-1	-4	-9
Cc1ccc(S(=O)(=O)Nc2cccc3cccnc23)cc1	-6	42*	5	-1	2	50*
COC(=O)CNc1nc(C2CC2)nc2c1nnn2Cc1ccccc1Cl	10	.	0	-1	-3	-9
C[C@@H]1CN([C@@H](C)CO)C(=O)c2cc(NC(=O)c3ccncc3)ccc2O[C@@H]1CN(C)Cc1ccccc1	.	.	.	.	.	13
COc1ccc(-c2noc([C@@H]3O[C@H](CO)[C@H](O)[C@H](O)[C@H]3O)n2)cc1OC	-6	.	.	.	-4	.
COCCNc1nnc(Cc2ccc(OC)c(OC)c2)c(=O)[nH]1	7	4	0	.	-15	3
CCC(C)[C@H](NC(=O)N1CCC(C)CC1)C(=O)OC (stereo not given in full)	9	52*	11	0	-1	-7
O=C(N/N=C/c1ccc([N+](=O)[O-])o1)C(=O)Nc1ccc(C(=O)O)cc1	-2	-3	5	-3	-2	10
CC(C)NC(=O)N(C)C[C@@H]1Oc2ccc(NC(=O)CCCN(C)C)cc2C(=O)N([C@H](C)CO)C[C@@H]1C	.	.	.	.	.	-1
C=CCNc1nc2c3ccccc3n(C(C)=O)c2s1	10	11	3	-2	1	+
Cn1c(CC(=O)Nc2ccccc2F)nnc1SCC(=O)Nc1ccccc1Br	-3	42*	.	-1	-1	-3
Cc1ccc(S(=O)(=O)n2nc(-c3cccnc3)nc2N)cc1	-4	-3	0	-2	-3	1
S=c1[nH]nc(-c2ccccn2)n1/N=C/c1c(Cl)cccc1Cl	-1	6	0	0	-9	79*
NC(=NC(=O)c1ccccc1)N1CCN(C(c2ccccc2)c2ccccc2)CC1	11	89*	0	0	-5	-3
COc1ccc(S(=O)(=O)Nc2cccc3c2O[C@@H](CN(C)C(=O)Nc2ccc4c(c2)OCO4)[C@@H](C)CN([C@H](C)CO)C3=O)cc1	.	.	.	.	.	1
COc1ccc(/C=C/C(=O)NCC(=O)N/N=C(/CCC(=O)O)c2ccccc2)cc1	10	32*	0	-1	6	-11

High-throughput results from PubChem.
